Reference: ChEMBL document CHEMBL1157464, “1-[(3-Aryloxy-3-aryl)propyl]-1H-imidazoles, new imidazoles with potent activity against Candida albicans and dermatophytes. Synthesis, structure-activity relationship, and molecular modeling studies” (J Med Chem, 2008)
Values after ≈ are worked out from the molar mass of the structure shown.

Experiments:
Candida albicans [1] = test: Antifungal activity against fluconazole-resistant Candida albicans isolated from oropharyngeal or vaginal disease patient after 48 hrs by broth microdilution test; assay type: functional
Candida albicans [2] = test: Antifungal activity against Candida albicans ATCC 10261 at 35 degC after 48 to 96 hrs by broth microdilution test; assay type: functional; conditions: for MFC: Candida albicans, ATCC 10261, read-out: MFC
Outline: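 Minimal fungicidal concentration for Candida. […] MFC is the lowest concentration allowing fewer than two colonies (99% killing).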

[3] = Cytotoxicity against human U937 cells assessed as reduction of cell viability after 24 hrs by MTT assay; assay type: cell-based, U-937
Outline: (§1)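 U937 and K562 cells, from ATCC, plated at 5 × 10^4/mL in phenol-red-free RPMI-1640 with 20% FBS and penicillin/streptomycin. Compounds added 2 h later at 25–100 µg/mL, then 24 h at 37 °C. MTT at 1 mg/mL for 3 h, formazan dissolved in isopropanol with 0.1 N HCl, absorbance read at 570 nm. CC50 is the concentration reducing viability by 50% versus the drug-free control.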

[4] = Therapeutic index, ratio of CC50 for human U937 cells to MIC90 for Candida albicans ATCC 10261; assay type: cell-based, U-937
Outline: (§2)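 Therapeutic index calculated as CC50 in the given cell line divided by MIC90.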

Candida parapsilosis = test: Antifungal activity against Candida parapsilosis ATCC 22019 at 35 degC after 48 hrs by broth microdilution test; assay type: functional; conditions: Lodderomyces parapsilosis, ATCC 22019, 48 h; for MFC: read-out: MFC; for MIC: read-out: MIC
Outline: (§3)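 Broth microdilution per NCCLS M27-A2. Stocks in 100% DMSO, diluted in RPMI 1640 with 0.165 M MOPS at pH 7.0; final range 0.25–128 µg/mL. Inoculum 1000–5000 cells/mL from SDA subcultures. […] C. parapsilosis ATCC22019 served as QC strain.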

[5] = Therapeutic index, ratio of CC50 for human K562 cells to MIC90 for Candida albicans ATCC 10261; assay type: cell-based; outline: as §2
[6] = Cytotoxicity against human K562 cells after assessed as reduction of cell viability 24 hrs by MTT assay; assay type: cell-based; outline: as §1
Candida albicans [7] = test: Antifungal activity against fluconazole-sensitive Candida albicans Fe40 at 35 degC after 48 hrs by broth microdilution test; assay type: functional; outline: as §3
Candida albicans [8] = test: Antifungal activity against Candida albicans ATCC 10261 at 35 degC after 48 hrs by broth microdilution test; assay type: functional; conditions: Candida albicans, ATCC 10261, 48 h; for MIC: read-out: MIC; for MIC50: read-out: MIC50; for MIC90: read-out: MIC90; outline: as §3
Arthrodermataceae [9] = test: Antifungal activity against dermatophytes at 28 degC after 5 days by broth microdilution test; conditions: for MFC: Arthrodermataceae
Arthrodermataceae [10] = test: Antifungal activity against dermatophytes at 28 degC after 48 to 96 hrs by broth microdilution test
Arthrodermataceae [11] = test: Antifungal activity against dermatophytes at 28 degC after 7 days by broth microdilution test; assay type: functional; conditions: 168 h
Outline: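 Ten clinical isolates (two M. canis, five M. gypseum, three T. mentagrophytes) tested by NCCLS M38-A broth microdilution in MOPS-buffered RPMI 1640, pH 7.0, over 0.25–128 µg/mL. Conidial/hyphal suspension from PDA slants (28 °C, 7 days) adjusted to 65–70% transmittance at OD530, then diluted 1:50.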

In the case of `OC(Cn1cncn1)(Cn1cncn1)c1ccc(F)cc1F` [FLUCONAZOLE], the MIC (Candida albicans [1]) is reported as 128 µg/mL (≈ 418 µM), the MFC (Candida albicans [2]) is reported as greater than 64 µg/mL and the CC50 at 24 h [3] is reported as 328 µM. For the same compound, the selectivity ratio [4] was 5.1, the MFC (Candida parapsilosis) was 8 µg/mL (≈ 26.1 µM) and the MIC (Candida parapsilosis) was 0.5 µg/mL (≈ 1.63 µM). The selectivity ratio [5] was 6, the CC50 at 24 h [6] was 385 µM and the MIC (Candida albicans [7]) was 0.25 µg/mL (≈ 0.816 µM). It also gave an MIC (Candida albicans [8]) of 15.3 µg/mL (≈ 50 µM), an MIC50 (Candida albicans [8]) of 2 µg/mL (≈ 6.53 µM) and an MIC90 (Candida albicans [8]) of 64 µg/mL (≈ 209 µM).

Compound `Cc1ccc(C(CCn2ccnc2)Oc2ccc(Cl)cc2)cc1` (stereo not given) has an MIC (Candida albicans [1]) of 3.6 µg/mL (≈ 11 µM), an MFC50 (Candida albicans [2]) of 8 µg/mL (≈ 24.5 µM) and an MFC90 (Candida albicans [2]) of 16 µg/mL (≈ 49 µM). The MFC (Candida albicans [2]) was 12 µg/mL (≈ 36.7 µM), the MFC90 (Arthrodermataceae [9]) was 32 µg/mL (≈ 97.9 µM) and the MFC (Arthrodermataceae [9]) was 25.6 µg/mL (≈ 78.3 µM). The MFC50 (Arthrodermataceae [10]) was 32 µg/mL (≈ 97.9 µM), the CC50 at 24 h [3] was 168 µM and the MIC (Arthrodermataceae [11]) was 3.8 µg/mL (≈ 11.6 µM). The MIC50 (Arthrodermataceae [11]) was 4 µg/mL (≈ 12.2 µM), the MIC90 (Arthrodermataceae [11]) was 4 µg/mL (≈ 12.2 µM) and the selectivity ratio [4] was 42. For the same compound, the MFC (Candida parapsilosis) was 8 µg/mL (≈ 24.5 µM), the MIC (Candida parapsilosis) was 4 µg/mL (≈ 12.2 µM) and the selectivity ratio [5] was 42.8. It also gave a CC50 at 24 h [6] of 171 µM, an MIC (Candida albicans [7]) of 2 µg/mL (≈ 6.12 µM) and an MIC (Candida albicans [8]) of 2.4 µg/mL (≈ 7.34 µM). For the same compound, the MIC50 (Candida albicans [8]) was 2 µg/mL (≈ 6.12 µM) and the MIC90 (Candida albicans [8]) was 4 µg/mL (≈ 12.2 µM).

`Clc1ccc(COC(Cn2ccnc2)c2ccc(Cl)cc2Cl)cc1` (stereo not given) [ECONAZOLE] showed an MFC50 (Candida albicans [2]) of 16 µg/mL (≈ 41.9 µM), an MFC90 (Candida albicans [2]) of 32 µg/mL (≈ 83.8 µM) and an MFC (Candida albicans [2]) of 15 µg/mL (≈ 39.4 µM). The MFC90 (Arthrodermataceae [9]) was 8 µg/mL (≈ 21 µM), the MFC (Arthrodermataceae [9]) was 6 µg/mL (≈ 15.7 µM) and the MFC50 (Arthrodermataceae [10]) was 4 µg/mL (≈ 10.5 µM). For the same compound, the CC50 at 24 h [3] was 108 µM, the MIC (Arthrodermataceae [11]) was 2.1 µg/mL (≈ 5.5 µM) and the MIC50 (Arthrodermataceae [11]) was 1 µg/mL (≈ 2.62 µM). For the same compound, the MIC90 (Arthrodermataceae [11]) was 4 µg/mL (≈ 10.5 µM), the selectivity ratio [4] was 13.5 and the MFC (Candida parapsilosis) was 2 µg/mL (≈ 5.24 µM). It also gave an MIC (Candida parapsilosis) of 2 µg/mL (≈ 5.24 µM), a selectivity ratio [5] of 8.8 and a CC50 at 24 h [6] of 70 µM. It also gave an MIC (Candida albicans [8]) of 4.3 µg/mL (≈ 11.3 µM), an MIC50 (Candida albicans [8]) of 4 µg/mL (≈ 10.5 µM) and an MIC90 (Candida albicans [8]) of 8 µg/mL (≈ 21 µM).

With `CC(=O)N1CCN(c2ccc(OCC3COC(Cn4ccnc4)(c4ccc(Cl)cc4Cl)O3)cc2)CC1` (stereo not given) [KETOCONAZOLE] the MIC (Candida albicans [1]) was 20 µg/mL (≈ 37.6 µM), the MFC50 (Candida albicans [2]) was 16 µg/mL (≈ 30.1 µM) and the MFC90 (Candida albicans [2]) was 32 µg/mL (≈ 60.2 µM). For the same compound, the MFC (Candida albicans [2]) was 16.3 µg/mL (≈ 30.7 µM), the MFC90 (Arthrodermataceae [9]) was 8 µg/mL (≈ 15.1 µM) and the MFC (Arthrodermataceae [9]) was 6.6 µg/mL (≈ 12.4 µM). For the same compound, the MFC50 (Arthrodermataceae [10]) was 8 µg/mL (≈ 15.1 µM), the CC50 at 24 h [3] was 125 µM and the MIC (Arthrodermataceae [11]) was 1.6 µg/mL (≈ 3.01 µM). For the same compound, the MIC50 (Arthrodermataceae [11]) was 1 µg/mL (≈ 1.88 µM), the MIC90 (Arthrodermataceae [11]) was 2 µg/mL (≈ 3.76 µM) and the selectivity ratio [4] was 15.6. The MFC (Candida parapsilosis) was 0.5 µg/mL (≈ 0.941 µM), the MIC (Candida parapsilosis) was 0.06 µg/mL (≈ 0.113 µM) and the selectivity ratio [5] was 12.8. For the same compound, the CC50 at 24 h [6] was 102 µM, the MIC (Candida albicans [7]) was 4 µg/mL (≈ 7.53 µM) and the MIC (Candida albicans [8]) was 5.9 µg/mL (≈ 11.1 µM). For the same compound, the MIC50 (Candida albicans [8]) was 4 µg/mL (≈ 7.53 µM) and the MIC90 (Candida albicans [8]) was 8 µg/mL (≈ 15.1 µM).

For `Clc1ccc(COC(Cn2ccnc2)c2ccc(Cl)cc2Cl)c(Cl)c1` (stereo not given) [MICONAZOLE], the MIC (Candida albicans [1]) was 3 µg/mL (≈ 7.21 µM), the MFC50 (Candida albicans [2]) was 8 µg/mL (≈ 19.2 µM) and the MFC90 (Candida albicans [2]) was 16 µg/mL (≈ 38.4 µM). It also gave an MFC (Candida albicans [2]) of 12.2 µg/mL (≈ 29.3 µM), an MFC90 (Arthrodermataceae [9]) of 4 µg/mL (≈ 9.61 µM) and an MFC (Arthrodermataceae [9]) of 3 µg/mL (≈ 7.21 µM). The MFC50 (Arthrodermataceae [10]) was 2 µg/mL (≈ 4.81 µM), the CC50 at 24 h [3] was 120 µM and the MIC (Arthrodermataceae [11]) was 0.9 µg/mL (≈ 2.16 µM). The MIC50 (Arthrodermataceae [11]) was 1 µg/mL (≈ 2.4 µM), the MIC90 (Arthrodermataceae [11]) was 1 µg/mL (≈ 2.4 µM) and the selectivity ratio [4] was 30. It also gave an MFC (Candida parapsilosis) of 0.5 µg/mL (≈ 1.2 µM), an MIC (Candida parapsilosis) of 1 µg/mL (≈ 2.4 µM) and a selectivity ratio [5] of 20. The CC50 at 24 h [6] was 80 µM, the MIC (Candida albicans [7]) was 4 µg/mL (≈ 9.61 µM) and the MIC (Candida albicans [8]) was 3.25 µg/mL (≈ 7.81 µM). The MIC50 (Candida albicans [8]) was 4 µg/mL (≈ 9.61 µM) and the MIC90 (Candida albicans [8]) was 4 µg/mL (≈ 9.61 µM).

Work on `Cc1ccc(OC(CCn2ccnc2)c2ccc(Cl)cc2)cc1` (stereo not given) yielded an MIC (Candida albicans [1]) of 5.6 µg/mL (≈ 17.1 µM), an MFC50 (Candida albicans [2]) of 8 µg/mL (≈ 24.5 µM) and an MFC90 (Candida albicans [2]) of 16 µg/mL (≈ 49 µM). For the same compound, the MFC (Candida albicans [2]) was 10 µg/mL (≈ 30.6 µM), the MFC90 (Arthrodermataceae [9]) was 32 µg/mL (≈ 97.9 µM) and the MFC (Arthrodermataceae [9]) was 28.8 µg/mL (≈ 88.1 µM). For the same compound, the MFC50 (Arthrodermataceae [10]) was 32 µg/mL (≈ 97.9 µM), the CC50 at 24 h [3] was 325 µM and the MIC (Arthrodermataceae [11]) was 4.6 µg/mL (≈ 14.1 µM). It also gave an MIC50 (Arthrodermataceae [11]) of 4 µg/mL (≈ 12.2 µM), an MIC90 (Arthrodermataceae [11]) of 8 µg/mL (≈ 24.5 µM) and a selectivity ratio [4] of 81.3. For the same compound, the MFC (Candida parapsilosis) was 4 µg/mL (≈ 12.2 µM), the MIC (Candida parapsilosis) was 2 µg/mL (≈ 6.12 µM) and the selectivity ratio [5] was 56.8. The CC50 at 24 h [6] was 227 µM, the MIC (Candida albicans [7]) was 2 µg/mL (≈ 6.12 µM) and the MIC (Candida albicans [8]) was 3.2 µg/mL (≈ 9.79 µM). The MIC50 (Candida albicans [8]) was 2 µg/mL (≈ 6.12 µM) and the MIC90 (Candida albicans [8]) was 4 µg/mL (≈ 12.2 µM).
